In brackets after ≈: the same amount, converted by molar mass.
Tests used:
[1] = test system: Pseudomonas aeruginosa; assay: Antimicrobial activity against Pseudomonas aeruginosa at 4 ug/ml after 24 hrs by agar diffusion technique; type: functional; details: read-out: DIZ
Outline: (§1)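 Strains came from a university microbiology department. Inocula were 10⁶ CFU/mL. Mueller-Hinton agar was seeded with culture, poured 3–4 mm thick, and 10 mm cups were bored. Compounds were dissolved in DMF (10 mg/mL stock), diluted, and the solution was placed in the cups. Plates were incubated at 37 °C overnight. Inhibition zone diameter (mm) was read at 24 h.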

[2] = test system: Pseudomonas aeruginosa; assay: Antimicrobial activity against Pseudomonas aeruginosa at 16 ug/ml after 24 hrs by agar diffusion technique; type: functional; details: read-out: DIZ; outline: as §1
[3] = test system: Pseudomonas aeruginosa; assay: Antimicrobial activity against Pseudomonas aeruginosa at 64 ug/ml after 24 hrs by agar diffusion technique; type: functional; details: read-out: DIZ; outline: as §1
[4] = test system: Pseudomonas aeruginosa; assay: Antimicrobial activity against Pseudomonas aeruginosa at 128 ug/ml after 24 hrs by agar diffusion technique; type: functional; details: read-out: DIZ; outline: as §1
[5] = test system: Pseudomonas aeruginosa; assay: Antimicrobial activity against Pseudomonas aeruginosa at 512 ug/ml after 24 hrs by agar diffusion technique; type: functional; details: read-out: DIZ; outline: as §1
[6] = test system: Escherichia coli; assay: Antimicrobial activity against Escherichia coli at 4 ug/ml after 24 hrs by agar diffusion technique; type: functional; details: read-out: DIZ; outline: as §1
[7] = test system: Escherichia coli; assay: Antimicrobial activity against Escherichia coli at 16 ug/ml after 24 hrs by agar diffusion technique; type: functional; details: read-out: DIZ; outline: as §1
[8] = test system: Escherichia coli; assay: Antimicrobial activity against Escherichia coli at 64 ug/ml after 24 hrs by agar diffusion technique; type: functional; details: read-out: DIZ; outline: as §1
[9] = test system: Escherichia coli; assay: Antimicrobial activity against Escherichia coli at 128 ug/ml after 24 hrs by agar diffusion technique; type: functional; details: read-out: DIZ; outline: as §1
[10] = test system: Escherichia coli; assay: Antimicrobial activity against Escherichia coli at 512 ug/ml after 24 hrs by agar diffusion technique; type: functional; details: read-out: DIZ; outline: as §1
[11] = test system: Klebsiella pneumoniae; assay: Antimicrobial activity against Klebsiella pneumoniae at 4 ug/ml after 24 hrs by agar diffusion technique; type: functional; details: read-out: DIZ; outline: as §1
[12] = test system: Klebsiella pneumoniae; assay: Antimicrobial activity against Klebsiella pneumoniae at 16 ug/ml after 24 hrs by agar diffusion technique; type: functional; details: read-out: DIZ; outline: as §1
[13] = test system: Klebsiella pneumoniae; assay: Antimicrobial activity against Klebsiella pneumoniae at 64 ug/ml after 24 hrs by agar diffusion technique; type: functional; details: read-out: DIZ; outline: as §1
[14] = test system: Klebsiella pneumoniae; assay: Antimicrobial activity against Klebsiella pneumoniae at 128 ug/ml after 24 hrs by agar diffusion technique; type: functional; details: read-out: DIZ; outline: as §1
[15] = test system: Klebsiella pneumoniae; assay: Antimicrobial activity against Klebsiella pneumoniae at 512 ug/ml after 24 hrs by agar diffusion technique; type: functional; details: read-out: DIZ; outline: as §1
[16] = test system: Pseudomonas aeruginosa; assay: Antimicrobial activity against Pseudomonas aeruginosa after 24 hrs by agar diffusion technique; type: functional; details: for MIC: Pseudomonas aeruginosa, 24 h
Outline: (§2)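 Agar cup diffusion on Mueller-Hinton agar seeded from 10⁶ CFU/mL suspensions, with 10 mm cups in a 3–4 mm layer. Compounds were in DMF (10 mg/mL stock) at several concentrations. Plates were incubated at 37 °C and zones measured after 24 h. MIC was taken as the intercept of the plot of log concentration against inhibition zone diameter.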

[17] = test system: Escherichia coli; assay: Antimicrobial activity against Escherichia coli after 24 hrs by agar diffusion technique; type: functional; details: for MIC: Escherichia coli, 24 h; outline: as §2
[18] = test system: Klebsiella pneumoniae; assay: Antimicrobial activity against Klebsiella pneumoniae after 24 hrs by agar diffusion technique; type: functional; details: for MIC: Klebsiella pneumoniae, 24 h; outline: as §2
[19] = test system: Staphylococcus aureus; assay: Antimicrobial activity against Staphylococcus aureus after 24 hrs by agar diffusion technique; type: functional; details: for MIC: Staphylococcus aureus, 24 h; outline: as §2
[20] = Octanol-phosphate buffer partition coefficient, log D at pH 7.4 by spectrophotometry; type: physicochemical
Outline: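 Shake-flask method. A 0.2 mg/mL stock was diluted into pH 7.4 phosphate buffer and mixed with an equal volume of n-octanol, phases mutually presaturated and protected from light. Samples were vortexed 3 min, then shaken 5 h at 25 °C. Both phases were assayed by UV at 270–280 nm. D is the molar concentration ratio, octanol to aqueous.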

[21] = test system: Staphylococcus aureus; assay: Antimicrobial activity against Staphylococcus aureus at 4 ug/ml after 24 hrs by agar diffusion technique; type: functional; details: read-out: DIZ; outline: as §1
[22] = test system: Staphylococcus aureus; assay: Antimicrobial activity against Staphylococcus aureus at 16 ug/ml after 24 hrs by agar diffusion technique; type: functional; details: read-out: DIZ; outline: as §1
[23] = test system: Staphylococcus aureus; assay: Antimicrobial activity against Staphylococcus aureus at 64 ug/ml after 24 hrs by agar diffusion technique; type: functional; details: read-out: DIZ; outline: as §1
[24] = test system: Staphylococcus aureus; assay: Antimicrobial activity against Staphylococcus aureus at 128 ug/ml after 24 hrs by agar diffusion technique; type: functional; details: read-out: DIZ; outline: as §1
[25] = test system: Staphylococcus aureus; assay: Antimicrobial activity against Staphylococcus aureus at 512 ug/ml after 24 hrs by agar diffusion technique; type: functional; details: read-out: DIZ; outline: as §1

| MIC [16] | MIC [17] | Compound | zone of inhibition at 4 µg/mL [1] | zone of inhibition at 16 µg/mL [2] | zone of inhibition at 64 µg/mL [3] | zone of inhibition at 128 µg/mL [4] | zone of inhibition at 512 µg/mL [5] | zone of inhibition at 4 µg/mL [6] | zone of inhibition at 16 µg/mL [7] | zone of inhibition at 64 µg/mL [8] | zone of inhibition at 128 µg/mL [9] | zone of inhibition at 512 µg/mL [10] | zone of inhibition at 4 µg/mL [11] | zone of inhibition at 16 µg/mL [12] | zone of inhibition at 64 µg/mL [13] | zone of inhibition at 128 µg/mL [14] | zone of inhibition at 512 µg/mL [15] | logMIC [16] | logMIC [17] | logMIC [18] | also measured |
| --- | --- | --- | --- | --- | --- | --- | --- | --- | --- | --- | --- | --- | --- | --- | --- | --- | --- | --- | --- | --- | --- |
| > 512 µg/mL | > 512 µg/mL | CCn1cc(C(=O)O)c(=O)c2cc(F)c(N3CCN(c4nnc(-c5ccccc5)c(-c5ccccc5)n4)CC3)cc21 | 0 mm | 0 mm | 0 mm | 0 mm | 0 mm | 0 mm | 0 mm | 0 mm | 0 mm | 0 mm | 0 mm | 0 mm | 0 mm | 0 mm | 0 mm | 2.71 | 2.71 | 2.71 | MIC [18]: > 512 µg/mL; logMIC [19]: 1.81; MIC [19]: 64 µg/mL (≈ 116 µM); logD [20]: -0.072 |
| > 512 µg/mL | 64 µg/mL (≈ 165 µM) | CCn1cc(C(=O)O)c(=O)c2cc(F)c(N3CCN(C4CCCC4)CC3)cc21 | 0 mm | 0 mm | 0 mm | 0 mm | 0 mm | 0 mm | 0 mm | 0 mm | 3 mm | 8 mm | 0 mm | 0 mm | 2 mm | 3 mm | 8 mm | 2.71 | 1.81 | 1.11 | zone of inhibition at 4 µg/mL [21]: 0 mm; zone of inhibition at 16 µg/mL [22]: 0 mm; zone of inhibition at 64 µg/mL [23]: 4 mm; zone of inhibition at 128 µg/mL [24]: 7 mm; zone of inhibition at 512 µg/mL [25]: 15 mm; MIC [18]: 13 µg/mL (≈ 33.6 µM); logMIC [19]: 1.04; MIC [19]: 11 µg/mL (≈ 28.4 µM) |
| 64 µg/mL (≈ 134 µM) | 128 µg/mL (≈ 268 µM) | CCn1cc(C(=O)O)c(=O)c2cc(F)c(N3CCN(CN4C(=O)c5ccccc5C4=O)CC3)cc21 | 0 mm | 0 mm | 0 mm | 10 mm | 12 mm | 0 mm | 0 mm | 0 mm | 0 mm | 9 mm | 0 mm | 0 mm | 4 mm | 8 mm | 10 mm | 1.81 | 2.11 | 0.95 | zone of inhibition at 4 µg/mL [21]: 0 mm; zone of inhibition at 16 µg/mL [22]: 0 mm; zone of inhibition at 64 µg/mL [23]: 0 mm; zone of inhibition at 128 µg/mL [24]: 0 mm; zone of inhibition at 512 µg/mL [25]: 0 mm; MIC [18]: 9 µg/mL (≈ 18.8 µM); logMIC [19]: 2.71; MIC [19]: > 512 µg/mL |
| 5 µg/mL (≈ 11.6 µM) | < 1 µg/mL | CCn1cc(C(=O)O)c(=O)c2cc(F)c(N3CCN(CN4C(=O)CCC4=O)CC3)cc21 | 0 mm | 9 mm | 13 mm | 15 mm | 27 mm | 0 mm | 0 mm | 0 mm | 0 mm | 5 mm | 8 mm | 15 mm | 20 mm | 22 mm | 31 mm | 0.7 | 0 | 2.11 | zone of inhibition at 4 µg/mL [21]: 0 mm; zone of inhibition at 16 µg/mL [22]: 4 mm; zone of inhibition at 64 µg/mL [23]: 12 mm; zone of inhibition at 128 µg/mL [24]: 13 mm; zone of inhibition at 512 µg/mL [25]: 22 mm; MIC [18]: 128 µg/mL (≈ 297 µM); logMIC [19]: 0.6; MIC [19]: 4 µg/mL (≈ 9.29 µM); logD [20]: -0.8 |

Reference: ChEMBL document CHEMBL1137764, “Design, synthesis, antibacterial activity and physicochemical parameters of novel N-4-piperazinyl derivatives of norfloxacin” (Bioorg Med Chem, 2009)
